Measurements of several laboratories.
Compare with care: the assays were run in different laboratories.
ABL1 F317L: Tyrosine-protein kinase ABL1 (ABL1, Homo sapiens, UniProt P00519, F317L)

COc1ccc2oc(-c3ccc4nc(N)oc4c3)c/c(=N\c3ccccc3NC(=O)CCN)c2c1  remaining signal (Tyrosine-protein kinase ABL1 (ABL1, Homo sapiens, UniProt P00519, T315I); cell-free assay; 1 µM): 103%
COc1ccc2[nH]c3c4[nH]c5ccc(OC)cc5c4c4c(c3c2c1)C(=O)NC4=O  remaining binding (ABL1 F317L; binding; 1 µM): 84%
C1=C/COCc2cc(ccc2OCCN2CCCC2)Nc2nccc(n2)-c2cccc(c2)COC/1  remaining binding (ABL1 F317L; binding; 0.1 µM): 58%
CN1CCN(C(=O)c2ccc(NC(=O)Nc3ccc(N(C)c4ccnc(Nc5ccc(CS(C)(=O)=O)cc5)n4)cc3)cc2)CC1  remaining binding (Tyrosine-protein kinase ABL1, phosphorylated (ABL1, Homo sapiens, UniProt P00519); binding; competition with immobilised ligand; 1 µM): 30%
CO[C@@H]1[C@H](N(C)C(=O)c2ccccc2)C[C@H]2O[C@]1(C)n1c3ccccc3c3c4c(c5c6ccccc6n2c5c31)C(=O)NC4  inhibition (Tyrosine-protein kinase ABL1, non-phosphorylated (ABL1, Homo sapiens, UniProt P00519, Q252H); enzyme activity; inhibitor; 1 µM): 0%
N#Cc1ccc(NC(=O)Nc2ccccc2)cc1  remaining binding (Tyrosine-protein kinase ABL1, phosphorylated (ABL1, Homo sapiens, UniProt P00519, E255K); cell-free assay; competition with immobilised ligand; 25 µM): 92%
CC#CC(=O)N1CCC[C@H]1c1nc(-c2ccc(C(=O)Nc3ccccn3)cc2)c2c(N)nccn12  inhibition (Tyrosine-protein kinase ABL1, non-phosphorylated (ABL1, Homo sapiens, UniProt P00519, F317I); enzyme activity; inhibitor; 1 µM): 25%
CCCCC(=O)Nc1ccc(-c2ccc3ncn(CCC)c(=O)c3c2)cn1  remaining binding (Tyrosine-protein kinase ABL1, phosphorylated (ABL1, Homo sapiens, UniProt P00519, F317L); binding; competition with immobilised ligand; 0.5 µM): 97%
C[C@H]1CC[C@H](n2c3cnccc3c3cnc(Nc4ccc5c(n4)CCN(C(=O)CO)C5)nc32)CC1  remaining binding (Tyrosine-protein kinase ABL1, non-phosphorylated (ABL1, Homo sapiens, UniProt P00519); binding; competition with immobilised ligand; 1 µM): 56%
C=CC(=O)N1CCC([C@@H]2CCNc3c(C(N)=O)c(-c4ccc(Oc5ccccc5)cc4)nn32)CC1  inhibition (Tyrosine-protein kinase ABL1, non-phosphorylated (ABL1, Homo sapiens, UniProt P00519, H396P); enzyme activity; inhibitor; 1 µM): 5%
